One may read the IC50 as the concentration that inhibits the measured activity by half. A word on the inhibition: it is the share of the control response that was lost under treatment.

Experimental findings from ChEMBL document CHEMBL4311987, “Discovery of novel allosteric site and covalent inhibitors of FBPase with potent hypoglycemic effects” (Eur J Med Chem, 2019) are described below.

In data set [1] the target is T1, Fructose-1,6-bisphosphatase 1 (Homo sapiens, UniProt P09467).
T1 sequence (P09467 whole entry): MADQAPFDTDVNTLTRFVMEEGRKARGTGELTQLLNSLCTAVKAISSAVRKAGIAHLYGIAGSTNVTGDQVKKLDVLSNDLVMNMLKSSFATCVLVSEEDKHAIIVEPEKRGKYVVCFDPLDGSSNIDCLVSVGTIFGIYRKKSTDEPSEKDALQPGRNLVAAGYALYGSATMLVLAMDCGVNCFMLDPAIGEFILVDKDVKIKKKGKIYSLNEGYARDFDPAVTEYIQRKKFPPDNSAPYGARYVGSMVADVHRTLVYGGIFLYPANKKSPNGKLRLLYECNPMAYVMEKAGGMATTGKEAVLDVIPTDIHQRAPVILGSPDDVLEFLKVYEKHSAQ
The experiment in a line: Inhibition of human FBPase expressed in Escherichia coli BL21 (DE3) using FBP as substrate incubated for 5 mins by malachite green dye based spectrophotometry.

The target of data set [2] is T2, Fructose-1,6-bisphosphatase 1 (Homo sapiens) (UniProt P09467).
T2 sequence (whole entry): T1 sequence (P09467 whole entry)
Nature of the data set: Inhibition of human FBPase expressed in Escherichia coli BL21 (DE3) at 500 uM using FBP as substrate incubated for 5 mins by malachite green dye based spectrophotometry relative to control.

Data set [3] concerns Hepatocyte. The experiment in a line: Inhibition of lipid accumulation in C57BLKS rat Primary hepatocytes assessed as reduction in insulin and glucose-induced TG level at 100 uM incubated for 24 hrs. It is filed as functional, cell-based. The method in brief: (§1)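 After overnight culture in DMEM, rat primary hepatocytes pretreated with compounds, then held in 25 mM glucose plus 500 nM insulin for 24 h to induce lipid accumulation. Triglyceride and total cholesterol measured with assay kits and normalized to BCA protein. Means ± SEM of four independent experiments.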

The nature of data set [4]: Cytotoxicity against C57BLKS rat Primary hepatocytes assessed as cell viability incubated for 6 hrs by SRB assay. The settings on record: read-out: Activity. The format is cell-based, Hepatocyte. The method in brief: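 Rat primary hepatocytes under physiological conditions exposed to compounds for 6 h. Viability read by sulforhodamine B staining. Means ± SEM of four independent experiments.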

Data set [5] has as its system Hepatocyte. Nature of the data set: Inhibition of glucose production in cAMP and Dex pre-treated C57BLKS rat Primary hepatocytes incubated for 3 hrs by glucose assay kit method. The format is functional, cell-based. The method in brief: (§2)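 Rat primary hepatocytes cultured overnight in DMEM/10% FBS, then pretreated with compounds for 3 h in fresh medium. Switched to glucose-free DMEM with 2 mM sodium pyruvate, 20 mM sodium lactate and compound for 3 h. Medium glucose measured with a kit and normalized to BCA protein. Pathological arm adds 1 µM dexamethasone plus 200 µM cAMP for 3 h. Means ± SEM, n=4.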

In data set [6] the test system is Hepatocyte. Nature of the data set: Cytotoxicity against C57BLKS rat Primary hepatocytes assessed as cell viability by measuring cellular protein level at 1 to 100 uM in presence of cAMP and Dex by bicinchoninic acid method. It is filed as cell-based. Put shortly:
(§3)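 Primary hepatocytes isolated from rat, cultured overnight in DMEM with 10% FBS, then exposed to compounds. Cellular protein per group measured by bicinchoninic acid (BCA) method as a viability control. The same protein values serve to normalize glucose, TG and TC contents. Pathological stimulation where applicable: 1 µM dexamethasone plus 200 µM cAMP, or 25 mM glucose plus 500 nM insulin for 24 h. Means ± SEM, four independent experiments.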

Data set [7] concerns Hepatocyte. The experiment in a line: Inhibition of lipid accumulation in C57BLKS rat Primary hepatocytes assessed as reduction in insulin and glucose-induced TC level at 25 uM incubated for 24 hrs. It is filed as functional, cell-based. The method in brief: as §1
Data set [8] has as its system Hepatocyte. Nature of the data set: Inhibition of glucose production in cAMP and Dex pre-treated C57BLKS rat Primary hepatocytes at 1 uM incubated for 3 hrs by glucose assay kit method. It is filed as functional, cell-based. The method in brief:
as §2

Data set [9] relates to Hepatocyte. The experiment in a line: Inhibition of lipid accumulation in C57BLKS rat Primary hepatocytes assessed as reduction in insulin and glucose-induced TC level incubated for 24 hrs. It is filed as functional, cell-based. Put shortly: as §1
The subject of data set [10] is Hepatocyte. Nature of the data set: Inhibition of lipid accumulation in C57BLKS rat Primary hepatocytes assessed as reduction in insulin and glucose-induced TG level at 25 uM incubated for 24 hrs. It is filed as functional, cell-based. The method in brief: as §1
For data set [11], the system named is Hepatocyte. The experiment in a line: Inhibition of glucose production in C57BLKS rat Primary hepatocytes at 400 uM incubated for 3 hrs by glucose assay kit method relative to control. The format is functional. Put shortly:
as §2

Data set [12] concerns Hepatocyte. Nature of the data set: Cytotoxicity against C57BLKS rat Primary hepatocytes assessed as cell viability by measuring cellular protein level at 10 to 400 uM by bicinchoninic acid method. It is filed as cell-based. Put shortly:
as §3

In data set [13] the test system is Hepatocyte. The experiment in a line: Inhibition of glucose production in C57BLKS rat Primary hepatocytes incubated for 3 hrs by glucose assay kit method. It is filed as functional, cell-based. The method in brief:
as §2

Data set [14] concerns Hepatocyte. The experiment in a line: Cytotoxicity against C57BLKS rat Primary hepatocytes assessed as cell viability by measuring cellular protein level at 10 to 100 uM in presence of insulin and glucose by bicinchoninic acid method. It is filed as cell-based. Put shortly:
as §3

Calls of active or inactive are those of the source. The calls are words filed in the database; no cut-off is given here.

`CCOC(=O)C(C)(C)Oc1cc(/C=C/[N+](=O)[O-])ccc1Cl` gave an IC50 in [1] of 830 nM.
With `CCOC(=O)C(C)(C)Oc1ccccc1/C=C/[N+](=O)[O-]`, half-maximal inhibition in [1] (IC50) required 2700 nM.
For the compound `Nc1ncnc2c1ncn2[C@@H]1O[C@H](COP(=O)(O)O)[C@@H](O)[C@H]1O` [ADENOSINE PHOSPHATE], the IC50 in data set [1] was 2300 nM.
As to `O=[N+]([O-])/C=C/c1ccccc1` [(2-NITROVINYL)BENZENE], the concentration for half-maximal inhibition (IC50) in [1] is 3500 nM.
In turn, `C=CC(=O)Nc1ccccc1` registered an inhibition in [2] of 17%.
For `C=C(CC)C(=O)c1ccc(OCC(=O)O)c(Cl)c1Cl`, the inhibition in data set [2] was found to be 56%.
With `COC(=O)/C=C/C(=O)OC`, the inhibition in [2] was 22%.
In data set [1], `CCOC(=O)C(C)(C)Oc1cc(/C=C/[N+](=O)[O-])ccc1OC(F)F` yielded an IC50 of 1600 nM.
`CCOC(=O)C(C)(C)Oc1ccc(Br)c(/C=C/[N+](=O)[O-])c1`: in data set [1], inhibition was half-maximal at 790 nM (IC50).
With `c1ccc(C2CO2)cc1` (configuration not stated), in [2], the inhibition worked out at 31%.
`CCOC(=O)C(C)(C)Oc1ccc(/C=C/[N+](=O)[O-])cc1` displayed an IC50 in [1] of 3100 nM.
For the compound `CCOC(=O)C(C)(C)Oc1ccc(Cl)c(/C=C/[N+](=O)[O-])c1`, the inhibition entry in the data set on Hepatocyte [3] was “inactive”. Also, the viability at 6 h in [4] was more than 80%. In addition, the inhibition result in the data set with Hepatocyte [5], in the data set with Hepatocyte [9] and in the data set with Hepatocyte [13] was “Dose-dependent effect” throughout. Also, the Activity entry in the data set on Hepatocyte [6], with Hepatocyte [12] and with Hepatocyte [14] was “Non-Toxic” throughout. Also, the inhibition result in the data set on Hepatocyte [7], with Hepatocyte [8] and in the data set with Hepatocyte [10] was “Active” each time. The same compound had an inhibition at 400 µM with Hepatocyte [11] of 90%. The IC50 in [1] worked out at 2900 nM.
In data set [2], `O=C/C=C/c1ccccc1` showed an inhibition of 15%.
As for `CCOC(=O)C(C)(C)Oc1cccc(/C=C/[N+](=O)[O-])c1`, the IC50 in [1] is 1000 nM.
Take `CCOC(=O)C(C)(C)Oc1ccc(F)cc1/C=C/[N+](=O)[O-]`: the IC50 in data set [1] is 7000 nM.
Compound `O=C1C=CCC1` had an inhibition in data set [2] of 29%.
Still for that read-out and setting: under `S=C=NCc1ccccc1` stands 4.1%.
`CCOC(=O)C(C)(C)Oc1ccc(/C=C/[N+](=O)[O-])cc1Cl` had an IC50 in [1] of 1600 nM.
Still for that read-out and setting: under `CCOC(=O)C(C)(C)Oc1ccc(/C=C/[N+](=O)[O-])c(Cl)c1` stands 1800 nM.
In turn, `CCCCCCCC/C=C(\CCCCCCCC(=O)O)[N+](=O)[O-]` [NITROLEIC ACID] showed an IC50 in data set [1] of 58000 nM.
Take `CCOC(=O)C(C)(C)Oc1ccc(Cl)cc1/C=C/[N+](=O)[O-]`: the inhibition entry with Hepatocyte [3] is “inactive”. The viability at 6 h in data set [4] was more than 80%. Also, the inhibition entry in the data set on Hepatocyte [5], in the data set on Hepatocyte [9] and with Hepatocyte [13] was “Dose-dependent effect” throughout. For the same compound, the Activity result with Hepatocyte [6], in the data set with Hepatocyte [12] and in the data set on Hepatocyte [14] was “Non-Toxic” each time. Further, the inhibition entry in the data set with Hepatocyte [7], in the data set with Hepatocyte [8] and in the data set on Hepatocyte [10] was “Active” throughout. At 400 µM the inhibition with Hepatocyte [11] was 90%. In addition, in data set [1], the IC50 was determined as 8200 nM.
On to `CC(=O)C=O`, for which the inhibition in data set [2] amounted to 19%.
`O=C(O)/C=C/C(=O)O` returned an inhibition in data set [2] of 9.5%.
